# Experimental data gathered from unrelated publications.
# Compare with care: the assays were run in different laboratories.
# TOP2A: DNA topoisomerase 2-alpha (TOP2A, Homo sapiens, UniProt P11388)
# FAAH: Fatty-acid amide hydrolase 1 (FAAH, Homo sapiens, UniProt O00519)
# HTR2C: 5-hydroxytryptamine receptor 2C (HTR2C, Homo sapiens, UniProt P28335)
# DHFR: Dihydrofolate reductase (DHFR, Homo sapiens, UniProt P00374)
# HTR2B: 5-hydroxytryptamine receptor 2B (HTR2B, Homo sapiens, UniProt P41595)
SMILES,target,observed,mode,technique,IC50 [µM]
CC(C)c1ccc(CSc2nc(SCc3ccc4sccc4c3)[nH]c(=O)n2)cc1,TOP2A,enzyme activity,inhibitor,,14.2
O=C(Nc1ccc(-c2ccc3ncccc3c2)cc1)C1CCN(S(=O)(=O)c2ccccc2Cl)CC1,FAAH,enzyme activity,inhibitor,fluorescence,0.0508
O=c1nc(SCc2cc(F)cc(C(F)(F)F)c2)nc(SCc2ccc3ccccc3n2)[nH]1,TOP2A,enzyme activity,inhibitor,,18.6
NCC1Cc2cc(F)ccc2N(C(=O)Cc2cc(F)ccc2Br)C1 (stereo not drawn),HTR2C,calcium signal,antagonist,,43.4
O=C(Nc1ccc(-c2cnc3ccccc3c2)cc1)C1CCN(S(=O)(=O)c2ccccc2Cl)CC1,FAAH,enzyme activity,inhibitor,fluorescence,0.016
Cc1ccccc1NC(=O)C=Cc1ccc(O)c(O)c1,DHFR,enzyme activity,inhibitor,absorbance,1.1
S=C(NN=Cc1ccc(N2CCCCC2)cc1)Nc1ccc(Br)cc1,DHFR,enzyme activity,inhibitor,,26.1
O=C(c1cc(C2CCNC2)[nH]n1)N1CCC(c2cccc(Cl)c2)C1 (stereo not drawn),HTR2C,calcium signal,antagonist,,8.5
O=C(Nc1ccc(-c2ccnc3ccccc23)cc1)C1CCN(S(=O)(=O)c2ccccc2Cl)CC1,FAAH,enzyme activity,inhibitor,fluorescence,0.0887
Oc1cc(CN2CCN3CCCCC3C2)c2ccccc2c1 (stereo not drawn),HTR2B,calcium signal,antagonist,,0.586
O=c1nc(SCc2cc(F)cc(C(F)(F)F)c2)nc(SCc2cccc(C(F)(F)F)c2)[nH]1,TOP2A,enzyme activity,inhibitor,,14.5
O=[N+]([O-])c1cccc(NC(=S)NN=Cc2ccc(N3CCCCC3)cc2)c1,DHFR,enzyme activity,inhibitor,,13.7
O=C(Nc1ccc(-c2cccc3cccnc23)cc1)C1CCN(S(=O)(=O)c2ccccc2Cl)CC1,FAAH,enzyme activity,inhibitor,fluorescence,0.135
Cc1nc(CSc2nc(SCc3cc(F)cc(C(F)(F)F)c3)nc(=O)[nH]2)cs1,TOP2A,enzyme activity,inhibitor,,55
S=C(NN=Cc1ccc(N2CCCCC2)cc1)Nc1ccccc1,DHFR,enzyme activity,inhibitor,,15.6
CC1CCC(C(C)C)C(OC(=O)C=Cc2ccc(O)c(O)c2)C1 (stereo not drawn),DHFR,enzyme activity,inhibitor,absorbance,0.182
O=[N+]([O-])c1ccc(NC(=S)NN=Cc2ccc(N3CCCCC3)cc2)cc1,DHFR,enzyme activity,inhibitor,,16.2
CC(C)NCC(COc1cccc2ccccc12)OC(=O)C=Cc1ccc(O)c(O)c1 (stereo not drawn),DHFR,enzyme activity,inhibitor,absorbance,0.048
O=c1nc(SCc2cc(F)cc(C(F)(F)F)c2)nc(SCc2ccc3ncsc3c2)[nH]1,TOP2A,enzyme activity,inhibitor,,36.3
O=C(O)/C=C/c1ccc(O)c(O)c1,DHFR,enzyme activity,inhibitor,absorbance,105
CC1CC2CN(C(C)C(=O)c3c[nH]c4ccccc34)CCN2C1 (stereo not drawn),HTR2B,calcium signal,antagonist,,2.25
S=C(NCc1ccccc1)NN=Cc1ccc(N2CCCCC2)cc1,DHFR,enzyme activity,inhibitor,,31.3
c1ccc(O[C@H]2CCN(Cc3ccc(-c4ccn[nH]4)o3)C2)cc1,HTR2B,calcium signal,antagonist,,15.6
S=C(NN=Cc1ccc(N2CCCCC2)cc1)NC1CCCCC1,DHFR,enzyme activity,inhibitor,,41.2
Cc1[nH]c2ccccc2c1SCCNC(=O)C1NCCC1C1CC1 (stereo not drawn),HTR2C,calcium signal,antagonist,,38.2
Cc1ccc(CNC(=S)NN=Cc2ccc(N3CCCCC3)cc2)cc1,DHFR,enzyme activity,inhibitor,,33.9
Cc1[nH]c2ccccc2c1C(=O)C(C)N1CCC(c2nccn2C)C1 (stereo not drawn),HTR2C,calcium signal,antagonist,,2.61
S=C(NN=Cc1ccc(N2CCCCC2)cc1)Nc1cccc(Cl)c1Cl,DHFR,enzyme activity,inhibitor,,47.3
Nc1ccccc1OC(=O)C=Cc1ccc(O)c(O)c1,DHFR,enzyme activity,inhibitor,absorbance,16.9
Cc1[nH]c2ccccc2c1SCCNC(=O)CN1CCC(C)C1 (stereo not drawn),HTR2B,calcium signal,antagonist,,3.68
